Experimental data reported in article PMC9476207 (ACS Omega, 2022).

Tests used:
Experiment in all cases: NCI-60 single-dose antiproliferative screen
Format in all cases: cell-based
SNB-75 = conditions: Homo sapiens, SNB-75, 48 h, read-out: growth percent
Method in brief: (§1)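 Cells grown in RPMI 1640 with 5% FBS and 2 mM L-glutamine, plated and held 24 h at 37 °C; time-zero plates TCA-fixed. DMSO stocks were diluted in gentamicin-containing medium to a final 10^-5 M, with a DMSO-only control. Exposure 48 h, 5% CO2. Adherent cells TCA-fixed 1 h at 4 °C, stained with 0.4% SRB, solubilised in 10 mM Trizma base, read at 515 nm. Growth percent derived from ODtzero, ODtest and ODctrl.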

NCI-H226 = conditions: Homo sapiens, NCI-H226, 48 h, read-out: growth percent
Method in brief: (§2)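 NCI-60 protocol. Lines were grown in RPMI 1640 with 5% FBS and 2 mM L-glutamine, plated and incubated 24 h at 37 °C; time-zero plates were TCA-fixed. The test compound was dissolved in DMSO, diluted in medium with 50 μg/mL gentamicin and given once at a final 10^-5 M (DMSO control) for 48 h. Cells were fixed with cold TCA (1 h, 4 °C) and stained with 0.4% SRB in 1% acetic acid for 10 min. Dye was dissolved in 10 mM Trizma base and read at 515 nm. Growth percent was calculated from time-zero, test and control ODs.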

TK-10 = conditions: Homo sapiens, TK-10, 48 h, read-out: growth percent
Method in brief: as §1

HT29 = conditions: Homo sapiens, HT-29, 48 h, read-out: growth percent
Method in brief: as §2

NCI-H23 = conditions: Homo sapiens, NCI-H23, 48 h, read-out: growth percent
Method in brief: as §2

EKVX = conditions: Homo sapiens, 48 h, read-out: growth percent
Method in brief: as §2

UACC-257 = conditions: Homo sapiens, UACC-257, 48 h, read-out: growth percent
Method in brief: as §1

CCRF-CEM = conditions: Homo sapiens, 48 h, read-out: growth percent
Method in brief: as §2

SNB-19 = conditions: Homo sapiens, SNB-19, 48 h, read-out: growth percent
Method in brief: as §1

IGROV1 = conditions: Homo sapiens, IGROV-1, 48 h, read-out: growth percent
Method in brief: as §2

M14 = conditions: Homo sapiens, M14, 48 h, read-out: growth percent
Method in brief: as §2

BT-549 = conditions: Homo sapiens, BT-549, 48 h, read-out: growth percent
Method in brief: as §2

SF-539 = conditions: Homo sapiens, SF-539, 48 h, read-out: growth percent
Method in brief: as §1

T-47D = conditions: Homo sapiens, T47D, 48 h, read-out: growth percent
Method in brief: as §1

DU-145 = conditions: Homo sapiens, DU-145, 48 h, read-out: growth percent
Method in brief: as §2

786-0 = conditions: Homo sapiens, 786-0, 48 h, read-out: growth percent
Method in brief: as §2

OVCAR-8 = conditions: Homo sapiens, OVCAR-8, 48 h, read-out: growth percent
Method in brief: as §2

COLO205 = conditions: Homo sapiens, COLO 205, 48 h, read-out: growth percent
Method in brief: as §2

MCF-7 = conditions: Homo sapiens, MCF7, 48 h, read-out: growth percent
Method in brief: as §2

Work on COc1cc(CNC(=O)CCCC/C=C/C(C)C)ccc1OCc1cn(-c2ccccc2OC)nn1 [14l, (E)-N-(3-Methoxy-4-((1-(2-methoxyphenyl)-1H-1,2,3-triazol-4-yl)methoxy)benzyl)-8-methylnon-6-enamide] yielded an activity at 10 µM (SNB-75) of 103%, an activity at 10 µM (NCI-H226) of 80.5% and an activity at 10 µM (TK-10) of 90.2%. The activity at 10 µM (HT29) was 98.7%, the activity at 10 µM (NCI-H23) was 96% and the activity at 10 µM (EKVX) was 89.4%. It also gave an activity at 10 µM (UACC-257) of 85.2%, an activity at 10 µM (CCRF-CEM) of 83.7% and an activity at 10 µM (SNB-19) of 91.6%. It also gave an activity at 10 µM (IGROV1) of 104%, an activity at 10 µM (M14) of 96.7% and an activity at 10 µM (BT-549) of 93.1%. For the same molecule, the activity at 10 µM (SF-539) was 106%, the activity at 10 µM (T-47D) was 92.2% and the activity at 10 µM (DU-145) was 83.1%. It also gave an activity at 10 µM (786-0) of 102%, an activity at 10 µM (OVCAR-8) of 82.2% and an activity at 10 µM (COLO205) of 117%. It also gave an activity at 10 µM (MCF-7) of 98.2%.
Work on COc1cc(CNC(=O)CCCC/C=C/C(C)C)ccc1OCc1cn(-c2cc(OC)c(OC)c(OC)c2)nn1 [14m, (E)-N-(3-Methoxy-4-((1-(3,4,5-trimethoxyphenyl)-1H-1,2,3-triazol-4-yl)methoxy)benzyl)-8-methylnon-6-enamide] yielded an activity at 10 µM (SNB-75) of 95.2%, an activity at 10 µM (NCI-H226) of 91.4% and an activity at 10 µM (TK-10) of 91.6%. The activity at 10 µM (HT29) was 87.2%, the activity at 10 µM (NCI-H23) was 90.1% and the activity at 10 µM (EKVX) was 95.9%. The activity at 10 µM (UACC-257) was 93.6%, the activity at 10 µM (CCRF-CEM) was 96.3% and the activity at 10 µM (SNB-19) was 85.1%. The activity at 10 µM (IGROV1) was 103%, the activity at 10 µM (M14) was 94.5% and the activity at 10 µM (BT-549) was 79.1%. For the same molecule, the activity at 10 µM (SF-539) was 92%, the activity at 10 µM (T-47D) was 95.8% and the activity at 10 µM (DU-145) was 85.4%. The activity at 10 µM (786-0) was 108%, the activity at 10 µM (OVCAR-8) was 88.2% and the activity at 10 µM (COLO205) was 106%. The activity at 10 µM (MCF-7) was 102%.
Work on CCc1ccc(-n2cc(COc3ccc(CNC(=O)CCCC/C=C/C(C)C)cc3OC)nn2)cc1 [14o, (E)-N-(4-((1-(4-Ethylphenyl)-1H-1,2,3-triazol-4-yl)methoxy)-3-methoxybenzyl)-8-methylnon-6-enamide] yielded an activity at 10 µM (SNB-75) of 92.6%, an activity at 10 µM (NCI-H226) of 76.7% and an activity at 10 µM (TK-10) of 87.4%. It also gave an activity at 10 µM (HT29) of 109%, an activity at 10 µM (NCI-H23) of 89.5% and an activity at 10 µM (EKVX) of 82.1%. For the same molecule, the activity at 10 µM (UACC-257) was 86.4%, the activity at 10 µM (CCRF-CEM) was 86.8% and the activity at 10 µM (SNB-19) was 85.7%. The activity at 10 µM (IGROV1) was 102%, the activity at 10 µM (M14) was 99.8% and the activity at 10 µM (BT-549) was 99.1%. The activity at 10 µM (SF-539) was 104%, the activity at 10 µM (T-47D) was 111% and the activity at 10 µM (DU-145) was 93.8%. For the same molecule, the activity at 10 µM (786-0) was 100%, the activity at 10 µM (OVCAR-8) was 91.1% and the activity at 10 µM (COLO205) was 121%. It also gave an activity at 10 µM (MCF-7) of 102%.
Molecule COc1cc(CNC(=O)CCCC/C=C/C(C)C)ccc1OCc1cn(-c2ccc(Cl)c(Cl)c2)nn1 [14d, (E)-N-(4-((1-(3,4-Dichlorophenyl)-1H-1,2,3-triazol-4-yl)methoxy)-3-methoxybenzyl)-8-methylnon-6-enamide] has an activity at 10 µM (SNB-75) of 79.1%, an activity at 10 µM (NCI-H226) of 76.6% and an activity at 10 µM (TK-10) of 88.6%. It also gave an activity at 10 µM (HT29) of 99.4%, an activity at 10 µM (NCI-H23) of 93.2% and an activity at 10 µM (EKVX) of 76.2%. The activity at 10 µM (UACC-257) was 89.2%, the activity at 10 µM (CCRF-CEM) was 84.7% and the activity at 10 µM (SNB-19) was 87.3%. It also gave an activity at 10 µM (IGROV1) of 104%, an activity at 10 µM (M14) of 92.7% and an activity at 10 µM (BT-549) of 91.8%. For the same molecule, the activity at 10 µM (SF-539) was 96.1%, the activity at 10 µM (T-47D) was 87% and the activity at 10 µM (DU-145) was 86.5%. It also gave an activity at 10 µM (786-0) of 96.3%, an activity at 10 µM (OVCAR-8) of 91% and an activity at 10 µM (COLO205) of 111%. For the same molecule, the activity at 10 µM (MCF-7) was 95.3%.
